Measurements as given in ChEMBL document CHEMBL4038338 (J Med Chem, 2017).
Calls of active or inactive are those of the source. No cut-off for these calls is given here.

Key:
[1] = Selectivity ratio of Ki for human liver cathepsin L to Ki for human erythrocytes calpain-1
[2] = Inhibition of human liver cathepsin L using Z-Phe-Arg-AMC as substrate by kinetic fluorescence assay
[3] = organism: Homo sapiens; assay: Selectivity ratio of Ki for recombinant human procathepsin K expressed in Escherichia coli to Ki for human erythrocytes calpain-1
Method in brief: (§1)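 Ki ratios from kinetic fluorescence assays. Cathepsins B (0.25 nM), L (1 nM), K (3 nM) and S (0.5 nM) in MES buffer at pH 6.0. All at room temperature; Ki by Cheng-Prusoff.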

[4] = target: Cathepsin S (Homo sapiens, UniProt P25774); assay: Inhibition of human cathepsin S expressed in Escherichia coli using Z-Val-Val-Arg-AMC as substrate by kinetic fluorescence assay
Cathepsin S, sequence (P25774 whole entry): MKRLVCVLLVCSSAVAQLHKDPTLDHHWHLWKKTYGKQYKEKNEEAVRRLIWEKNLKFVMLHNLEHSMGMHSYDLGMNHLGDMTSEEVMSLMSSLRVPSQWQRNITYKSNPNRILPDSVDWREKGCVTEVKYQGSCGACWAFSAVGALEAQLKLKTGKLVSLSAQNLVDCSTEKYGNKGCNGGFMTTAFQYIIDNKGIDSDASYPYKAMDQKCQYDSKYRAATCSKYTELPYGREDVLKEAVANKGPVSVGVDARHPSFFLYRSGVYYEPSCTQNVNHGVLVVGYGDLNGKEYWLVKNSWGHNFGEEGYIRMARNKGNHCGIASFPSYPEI

[5] = target: T1, Pro-cathepsin H (Homo sapiens) (UniProt P09668); assay: Inhibition of Cathepsin H (unknown origin) at 10 uM
T1 sequence (whole entry): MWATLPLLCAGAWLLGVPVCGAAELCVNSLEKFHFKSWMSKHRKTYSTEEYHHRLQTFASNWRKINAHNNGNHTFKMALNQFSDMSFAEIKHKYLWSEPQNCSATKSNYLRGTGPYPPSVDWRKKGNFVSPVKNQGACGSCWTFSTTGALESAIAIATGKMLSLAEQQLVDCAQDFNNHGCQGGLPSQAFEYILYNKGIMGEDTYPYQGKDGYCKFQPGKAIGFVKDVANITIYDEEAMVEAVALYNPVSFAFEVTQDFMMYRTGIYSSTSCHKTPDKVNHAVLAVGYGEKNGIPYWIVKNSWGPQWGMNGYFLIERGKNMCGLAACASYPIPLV

[6] = target: Cathepsin C (Dipeptidyl peptidase 1) (Homo sapiens, UniProt P53634); assay: Inhibition of Cathepsin C (unknown origin) at 10 uM
Cathepsin C (Dipeptidyl peptidase 1), sequence (P53634 25-134 limits assumed): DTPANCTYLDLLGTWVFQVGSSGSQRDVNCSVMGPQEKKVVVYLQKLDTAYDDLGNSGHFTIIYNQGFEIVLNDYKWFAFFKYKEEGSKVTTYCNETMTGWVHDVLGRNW
Cathepsin C (Dipeptidyl peptidase 1), sequence (P53634 231-394 limits assumed): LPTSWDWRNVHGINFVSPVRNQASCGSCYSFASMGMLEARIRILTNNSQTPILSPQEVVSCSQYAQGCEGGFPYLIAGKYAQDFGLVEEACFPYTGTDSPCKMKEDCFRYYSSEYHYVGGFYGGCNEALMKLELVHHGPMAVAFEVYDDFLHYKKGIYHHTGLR
Cathepsin C (Dipeptidyl peptidase 1), sequence (P53634 395-463 limits assumed): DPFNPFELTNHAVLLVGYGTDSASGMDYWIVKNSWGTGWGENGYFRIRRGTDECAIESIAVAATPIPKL

[7] = target: T2, Calpain-1 catalytic subunit (Homo sapiens) (UniProt P07384); assay: Inhibition of human erythrocytes calpain-1 using Suc-Leu-Tyr-AMC as substrate in presence of up to 10 mM glutathione by kinetic fluorescence assay
T2 sequence (whole entry): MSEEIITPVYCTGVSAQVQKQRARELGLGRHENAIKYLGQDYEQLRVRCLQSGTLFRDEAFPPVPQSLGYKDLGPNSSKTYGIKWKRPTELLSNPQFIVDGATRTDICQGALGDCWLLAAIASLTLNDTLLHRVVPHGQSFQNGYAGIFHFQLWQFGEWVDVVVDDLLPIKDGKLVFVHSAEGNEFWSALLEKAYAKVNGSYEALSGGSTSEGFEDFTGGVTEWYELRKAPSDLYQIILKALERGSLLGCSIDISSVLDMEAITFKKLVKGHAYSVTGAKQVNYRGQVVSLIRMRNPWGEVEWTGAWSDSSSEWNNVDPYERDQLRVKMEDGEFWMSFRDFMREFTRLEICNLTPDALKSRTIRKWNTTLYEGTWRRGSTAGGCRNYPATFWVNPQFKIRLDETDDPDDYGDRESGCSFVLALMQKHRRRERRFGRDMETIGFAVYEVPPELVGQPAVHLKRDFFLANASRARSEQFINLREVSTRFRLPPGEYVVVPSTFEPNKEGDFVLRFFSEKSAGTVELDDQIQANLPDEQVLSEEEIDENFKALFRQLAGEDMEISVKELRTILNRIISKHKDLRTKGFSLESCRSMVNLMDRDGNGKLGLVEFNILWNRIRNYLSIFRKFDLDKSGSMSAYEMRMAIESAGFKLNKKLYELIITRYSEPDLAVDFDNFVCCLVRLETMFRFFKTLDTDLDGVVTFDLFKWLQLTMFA

[8] = target: Cathepsin B (Homo sapiens, UniProt P07858); assay: Inhibition of human liver cathepsin B using Z-Phe-Arg-AMC as substrate by kinetic fluorescence assay
[9] = organism: Homo sapiens; assay: Selectivity ratio of Ki for recombinant human cathepsin S expressed in Escherichia coli to Ki for human erythrocytes calpain-1; method in brief: as §1
[10] = Selectivity ratio of Ki for human liver cathepsin B to Ki for human erythrocytes calpain-1
[11] = target: T3, Cathepsin K (Homo sapiens, UniProt P43235); assay: Inhibition of human procathepsin K expressed in Escherichia coli using Z-Gly-Pro-Arg-AMC as substrate by kinetic fluorescence assay
T3 sequence (P43235 whole entry): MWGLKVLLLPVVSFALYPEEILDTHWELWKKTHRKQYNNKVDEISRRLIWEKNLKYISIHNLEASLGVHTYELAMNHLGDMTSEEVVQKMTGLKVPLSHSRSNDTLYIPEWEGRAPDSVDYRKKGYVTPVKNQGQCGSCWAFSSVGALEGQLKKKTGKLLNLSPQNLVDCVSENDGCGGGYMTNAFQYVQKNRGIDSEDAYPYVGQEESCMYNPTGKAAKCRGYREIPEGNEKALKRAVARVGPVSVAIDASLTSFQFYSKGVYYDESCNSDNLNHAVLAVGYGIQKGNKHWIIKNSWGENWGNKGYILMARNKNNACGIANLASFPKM
Method in brief: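 Cathepsin K at 3 nM, activated from E. coli-expressed recombinant human procathepsin K. Substrate 10 µM Z-Gly-Pro-Arg-AMC in MES/EDTA/Brij 35/L-cysteine buffer, pH 6.0, room temperature. Ki obtained via Cheng-Prusoff from IC50. Mean of 2–4 curves.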

[12] = Thiol reactivity using recombinant human full length 13C-labeled La antigen (100 to 324 residues) expressed in Escherichia coli BL21(DE3) by ALARM NMR
[13] = target: T4, Calpain-1 catalytic subunit (Homo sapiens, UniProt P07384); assay: Inhibition of human erythrocytes calpain-1 using Suc-Leu-Tyr-AMC as substrate by kinetic fluorescence assay; conditions: read-out: Ki
T4 sequence (P07384 whole entry): T2 sequence (whole entry)

[14] = Solubility of the compound; assay type: physicochemical
[15] = target: T5, Calpain-1 catalytic subunit (Rattus norvegicus) (UniProt P97571); assay: (§2) Inhibition of calpain-1 in rat hippocampal slices assessed as prevention of NMDA-induced spectrin cleavage preincubated for 30 mins followed by NMDA addition measured after 5 hrs by Western blot analysis
T5 sequence (whole entry): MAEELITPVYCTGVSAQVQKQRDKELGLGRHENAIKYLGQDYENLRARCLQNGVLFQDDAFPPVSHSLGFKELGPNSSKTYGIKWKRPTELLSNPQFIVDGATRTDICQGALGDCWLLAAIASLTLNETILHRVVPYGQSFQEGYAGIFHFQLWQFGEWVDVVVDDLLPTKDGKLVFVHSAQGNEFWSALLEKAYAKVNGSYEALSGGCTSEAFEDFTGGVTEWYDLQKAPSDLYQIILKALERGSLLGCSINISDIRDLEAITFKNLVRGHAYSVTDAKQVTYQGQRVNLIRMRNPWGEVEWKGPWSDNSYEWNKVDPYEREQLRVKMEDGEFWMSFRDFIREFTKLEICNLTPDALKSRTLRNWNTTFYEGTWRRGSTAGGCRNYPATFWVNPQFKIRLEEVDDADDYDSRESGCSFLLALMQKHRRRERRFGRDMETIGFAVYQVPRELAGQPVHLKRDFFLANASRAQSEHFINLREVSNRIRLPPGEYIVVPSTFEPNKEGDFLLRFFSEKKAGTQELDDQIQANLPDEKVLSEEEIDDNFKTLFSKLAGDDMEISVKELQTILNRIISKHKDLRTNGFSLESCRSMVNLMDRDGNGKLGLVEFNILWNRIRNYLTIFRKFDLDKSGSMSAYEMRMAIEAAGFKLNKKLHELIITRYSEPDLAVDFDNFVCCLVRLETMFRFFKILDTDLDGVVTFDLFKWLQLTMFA
Method in brief: (§3)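 Organotypic rat hippocampal slice cultures kept 6–8 days in 2% serum medium; 30 min inhibitor pre-incubation, then 10 µM NMDA for 5 h at 34°C, 5% CO2. Slices lysed; 150/145 kDa spectrin breakdown products quantified by densitometric Western blot with anti-spectrin alpha chain antibody.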

[16] = target: T6, Calpain-1 catalytic subunit (Rattus norvegicus, UniProt P97571); assay: as §2; method in brief: as §3
T6 sequence (P97571 whole entry): T5 sequence (whole entry)

| Structure (SMILES) | Ratio Ki [1] | Ki [2] | Ratio Ki [3] | Ki [4] | inhibition [5] | inhibition at 10 µM [6] | inhibition [7] | Ki [8] | Ratio Ki [9] | Ratio Ki [10] | Ki [11] | Thiol reactivity [12] | Ki [13] | solubility [14] | fIC50 [15] | IC50 [16] |
| --- | --- | --- | --- | --- | --- | --- | --- | --- | --- | --- | --- | --- | --- | --- | --- | --- |
| CCN(CC)Cc1ccc(/C=C/c2ccccc2C(=O)NC(Cc2ccccc2)C(=O)C(N)=O)cc1 (stereo not drawn) | 2.5 | 137 nM | < 0.1 | 3290 nM | 84% | 94% | Active | 28 nM | 59 | <1 | 1.8 nM | Metabolite not detected | 56 nM |  |  |  |
| NC(=O)C(=O)C(Cc1ccccc1)NC(=O)c1cccnc1-n1cc2c(n1)-c1ccccc1OC2 (stereo not drawn) | 278 |  | 47 |  |  |  | Active |  | > 500 | 29 |  | Metabolite not detected | 8 nM | Insoluble | 65 nM | 2020 nM |
